In one data set the target is Cytochrome P450 2C19 (Homo sapiens, UniProt P33261). Kind of data set: Time-dependent inhibition of human CYP2C19. The class given is ADME.
Data set [1] is described as follows: Oral bioavailability in CD(SD) rat at 3 mg/kg. Conditions: in vivo. It is filed as ADME, organism-based.
Data set [2] can be described thus: Stability in human liver microsomes assessed as compound remaining after 60 mins. It is filed as ADME, Microsome. To be noted: read-out: Stability. The method in brief:
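Human liver microsomes incubated with compound for 60 minutes; value reported as % of compound remaining.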
On the technique in general: Liver microsomes are a subcellular fraction often used to study metabolism.

A short description of data set [3]: AUC in CD(SD) rat at 3 mg/kg, po. The class given is ADME, organism-based. Conditions: in vivo.
In data set [4] the target is T1, Nuclear receptor ROR-alpha (Homo sapiens, UniProt P35398).
T1 sequence (P35398 whole entry): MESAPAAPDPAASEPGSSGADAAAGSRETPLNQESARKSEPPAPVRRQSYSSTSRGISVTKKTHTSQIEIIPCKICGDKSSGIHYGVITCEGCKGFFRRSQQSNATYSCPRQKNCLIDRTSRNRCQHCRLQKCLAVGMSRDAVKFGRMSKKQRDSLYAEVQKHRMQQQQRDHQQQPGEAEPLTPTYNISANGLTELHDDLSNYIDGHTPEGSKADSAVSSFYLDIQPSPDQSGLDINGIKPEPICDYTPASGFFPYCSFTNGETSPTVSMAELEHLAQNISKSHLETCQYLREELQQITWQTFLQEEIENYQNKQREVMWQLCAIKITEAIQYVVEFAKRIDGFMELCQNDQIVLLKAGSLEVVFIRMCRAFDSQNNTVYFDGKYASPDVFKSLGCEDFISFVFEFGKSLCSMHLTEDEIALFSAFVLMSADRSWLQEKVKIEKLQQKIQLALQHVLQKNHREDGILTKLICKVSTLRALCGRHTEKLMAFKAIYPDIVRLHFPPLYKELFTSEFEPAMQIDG
Kind of data set: Inhibition of GAL4-fused human RORalpha transcriptional activity expressed in CHOK1 cells after 2 days by luciferase reporter gene assay. It is filed as cell-based.

The target in data set [5] is T2, Nuclear receptor ROR-gamma (Homo sapiens, UniProt P51449).
T2 sequence (P51449 whole entry): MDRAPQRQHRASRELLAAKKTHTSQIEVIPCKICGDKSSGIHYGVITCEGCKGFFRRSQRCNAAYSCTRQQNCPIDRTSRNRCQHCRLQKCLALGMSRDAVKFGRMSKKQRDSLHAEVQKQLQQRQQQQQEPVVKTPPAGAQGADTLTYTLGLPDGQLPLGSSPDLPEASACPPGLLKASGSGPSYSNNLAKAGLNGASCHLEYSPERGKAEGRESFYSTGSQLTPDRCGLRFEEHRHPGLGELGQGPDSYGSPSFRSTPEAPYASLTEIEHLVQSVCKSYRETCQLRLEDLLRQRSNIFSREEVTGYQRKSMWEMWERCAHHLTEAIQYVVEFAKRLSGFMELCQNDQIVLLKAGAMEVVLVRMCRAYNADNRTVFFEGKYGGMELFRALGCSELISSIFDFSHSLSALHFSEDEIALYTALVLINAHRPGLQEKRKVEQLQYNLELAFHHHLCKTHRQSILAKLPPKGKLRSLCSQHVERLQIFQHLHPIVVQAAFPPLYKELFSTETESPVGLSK
Briefly: Inhibition of human GAL4-fused RORgamma LBD transcriptional activity expressed in CHOK1 cells after 2 days by luciferase reporter gene assay. It is filed as cell-based. Background: In a reporter assay the amount or activity of a reporter protein is the signal.

For data set [6], the target named is T3, Peroxisome proliferator-activated receptor delta (Homo sapiens, UniProt Q03181).
T3 sequence (Q03181 whole entry): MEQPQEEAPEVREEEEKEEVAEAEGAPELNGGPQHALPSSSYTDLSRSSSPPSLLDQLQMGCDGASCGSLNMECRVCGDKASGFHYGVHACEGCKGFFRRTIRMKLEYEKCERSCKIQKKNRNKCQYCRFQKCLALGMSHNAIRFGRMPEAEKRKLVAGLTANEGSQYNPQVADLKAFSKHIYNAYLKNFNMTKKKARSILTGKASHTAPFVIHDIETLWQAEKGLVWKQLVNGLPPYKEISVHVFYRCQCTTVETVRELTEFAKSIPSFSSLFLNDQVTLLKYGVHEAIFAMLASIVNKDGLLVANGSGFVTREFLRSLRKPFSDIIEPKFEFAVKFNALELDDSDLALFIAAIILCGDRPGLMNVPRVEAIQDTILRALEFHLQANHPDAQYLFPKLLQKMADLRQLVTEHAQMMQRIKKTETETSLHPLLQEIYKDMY
Kind of data set: Inhibition of GAL4-fused human PPARdelta transcriptional activity expressed in CHOK1 cells after 2 days by luciferase reporter gene assay. It is filed as cell-based.

Sequence of Cytochrome P450 2C19 (P33261 whole entry): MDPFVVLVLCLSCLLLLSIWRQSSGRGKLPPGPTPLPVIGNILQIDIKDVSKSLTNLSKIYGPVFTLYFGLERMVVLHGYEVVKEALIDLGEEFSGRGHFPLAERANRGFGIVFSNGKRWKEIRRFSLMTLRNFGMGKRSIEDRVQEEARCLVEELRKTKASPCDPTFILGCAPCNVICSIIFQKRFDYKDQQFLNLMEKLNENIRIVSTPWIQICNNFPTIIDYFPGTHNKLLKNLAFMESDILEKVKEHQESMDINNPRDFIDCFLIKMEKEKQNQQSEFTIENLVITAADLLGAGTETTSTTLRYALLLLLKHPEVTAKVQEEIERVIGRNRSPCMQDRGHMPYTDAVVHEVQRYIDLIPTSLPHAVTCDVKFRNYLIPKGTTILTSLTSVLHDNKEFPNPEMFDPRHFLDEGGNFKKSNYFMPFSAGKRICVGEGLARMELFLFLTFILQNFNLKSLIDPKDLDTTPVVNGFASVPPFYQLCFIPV

The IC50 is the concentration needed to halve the response being measured. In general, bioavailability refers to dose-corrected exposure relative to a reference, in per cent. Lower therefore signals poor availability. The term AUC denotes the area under the concentration-time curve, a measure of exposure. Low values mean less exposure, high ones more exposure. What is called EC50 is the concentration giving half of the maximal effect. Low readings indicate greater potency, high ones weaker potency. In turn, `CC(C)(C)Cc1cc(-c2onc([C@@H](CCC(=O)[O-])CC(=O)Nc3ccc(Cl)cc3Cl)c2C2CC2)no1.[Na+]` registered an IC50 against Cytochrome P450 2C19 greater than 50 µM. The same molecule registered a bioavailability in data set [1] of 72%. Also, the remaining at 1 h in data set [2] stood at 96%. Besides, in data set [3], the AUC was found to be 15 µM·h. In addition, the EC50 is greater than 20 µM in data set [4], 0.009 µM in data set [5] and greater than 20 µM in data set [6].
